From ChEMBL document CHEMBL5678806, “NMS-P937, an orally available, specific small-molecule polo-like kinase 1 inhibitor with antitumor activity in solid and hematologic malignancies” (Mol Cancer Ther, 2012)
Activity calls are given as the source filed them. The calls are words filed in the database; no cut-off is given here.

Experiments:
[1] = biological target: Serine/threonine-protein kinase Chk1 (Homo sapiens, UniProt O14757); assay: Inhibition of CHK1 (unknown origin) in presence of [gamma-33P]ATP
[2] = biological target: MAP kinase-interacting serine/threonine-protein kinase 2 (Homo sapiens, UniProt Q9HBH9); assay: Inhibition of MNK2 (unknown origin) in presence of [gamma-33P]ATP
[3] = Inhibition of PKAalpha (unknown origin) in presence of [gamma-33P]ATP; set-up: species or system Homo sapiens
[4] = biological target: Tyrosine-protein kinase receptor TYRO3 (Homo sapiens) (UniProt Q06418); assay: Inhibition of N-terminal His6-tagged recombinant human Rse (451 to end residues) expressed in baculovirus infected Sf21 cells assessed as residual activity at 0.1 uM relative to control
[5] = biological target: ALK tyrosine kinase receptor (Homo sapiens) (UniProt Q9UM73); assay: Inhibition of N-terminal His6-tagged recombinant human ALK (1058 to end residues) expressed in baculovirus infected Sf21 cells assessed as residual activity at 1 uM relative to control
[6] = biological target: Tyrosine-protein kinase HCK (Homo sapiens) (UniProt P08631); assay: Inhibition of N-terminal 6His-tagged recombinant human Hck (230 to 497 residues) expressed in baculovirus infected Sf21 cells assessed as residual activity at 1 uM relative to control
[7] = biological target: Tyrosine-protein kinase Lyn (Homo sapiens, UniProt P07948); assay: Inhibition of N-terminal his6-tagged recombinant full-length human Lyn expressed in Sf21 cells assessed as residual activity at 1 uM relative to control
[8] = biological target: Serine/threonine-protein kinase D1 (Homo sapiens) (UniProt Q15139); assay: Inhibition of N-terminal His6-tagged recombinant full-length human PKCmu expressed in Sf21 cells assessed as residual activity at 1 uM relative to control
[9] = biological target: Serine/threonine-protein kinase TBK1 (Homo sapiens) (UniProt Q9UHD2); assay: Inhibition of N-terminal His6-tagged recombinant full-length human TBK1 expressed in baculovirus infected Sf21 cells assessed as residual activity at 1 uM relative to control
SNB-19 = assay: Antiproliferative activity against human SNB-19 cells assessed as inhibition of cell growth incubated for 72 hrs by cell-titer glo assay; assay type: functional, cell-based; details: SNB-19, 72 h
SF-539 = assay: Antiproliferative activity against human SF-539 cells assessed as inhibition of cell growth incubated for 72 hrs by cell-titer glo assay; assay type: functional, cell-based; details: SF-539, 72 h
Summary of the method: (§1)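 Cells from ATCC or ECACC, kept in supplier-recommended medium with 1% penicillin-streptomycin at 37°C, 5% CO₂. Seeded at 10,000–30,000/cm² (adherent) or 100,000/mL (nonadherent) in medium with 10% fetal calf serum. Dosed after 24 h in duplicate with serial dilutions. Viable cells read by CellTiter-Glo 72 h later. IC50 from sigmoidal fit. At least two independent experiments.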

HDQ-P1 = assay: Antiproliferative activity against human HDQ-P1 cells assessed as inhibition of cell growth incubated for 72 hrs by cell-titer glo assay; assay type: functional, cell-based; details: HDQ-P1, 72 h
Summary of the method: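 Cells seeded at 10,000–30,000/cm² (adherent) in medium with 10% fetal calf serum; after 24 h treated in duplicate with serial dilutions for 72 h. Viable cell number read by CellTiter-Glo luminescence. IC50 from sigmoidal curve fit; at least two independent experiments.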

SW48 = assay: Antiproliferative activity against human SW48 cells assessed as inhibition of cell growth incubated for 72 hrs by cell-titer glo assay; assay type: functional, cell-based; details: SW48, 72 h
[10] = Antiproliferative activity against human CL-11 cells assessed as inhibition of cell growth incubated for 72 hrs by cell-titer glo assay; assay type: functional, cell-based; details: CL-11, 72 h
Summary of the method: (§2)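 Cells seeded 10,000–30,000/cm² (adherent) or 100,000/mL (suspension) in medium with 10% fetal calf serum; after 24 h treated in duplicate with serial dilutions for 72 h. Viable cells read by CellTiter-Glo luminescence; IC50 from sigmoidal fit; at least two independent experiments.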

COLO 320 = assay: Antiproliferative activity against human COLO 320 cells assessed as inhibition of cell growth incubated for 72 hrs by cell-titer glo assay; assay type: functional, cell-based; details: COLO 320, 72 h; summary of the method: as §2
NCI-H82 = assay: Antiproliferative activity against human NCI-H82 cells assessed as inhibition of cell growth incubated for 72 hrs by cell-titer glo assay; assay type: functional, cell-based; details: NCI-H82, 72 h; summary of the method: as §1
[11] = Antiproliferative activity against human A2780 ADR cells assessed as inhibition of cell growth incubated for 72 hrs by cell-titer glo assay; assay type: functional, cell-based; summary of the method: as §2
BXPC-3 = assay: Antiproliferative activity against human BXPC-3 cells assessed as inhibition of cell growth incubated for 72 hrs by cell-titer glo assay; assay type: functional, cell-based; details: BXPC-3, 72 h; summary of the method: as §2
LNCaP = assay: Antiproliferative activity against human LNCaP cells assessed as inhibition of cell growth incubated for 72 hrs by cell-titer glo assay; assay type: functional, cell-based
Summary of the method: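 Cells seeded at 10,000–30,000/cm² (adherent) or 100,000/mL (nonadherent) in medium with 10% fetal calf serum; after 24 h, treated in duplicate with serial dilutions for 72 h. Viable cell number read by CellTiter-Glo luminescence; IC50 from sigmoidal fit; at least two independent experiments.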

MOLT-4 = assay: Antiproliferative activity against human MOLT-4 cells assessed as inhibition of cell growth incubated for 72 hrs by cell-titer glo assay; assay type: functional, cell-based; details: MOLT-4, 72 h; summary of the method: as §1
[12] = Antiproliferative activity against human adriamycin-resistant RPMI-8226-ADR cells assessed as inhibition of cell growth incubated for 72 hrs by cell-titer glo assay; assay type: functional, cell-based
[13] = AUC in Beagle dog at 5 mg/kg, po by LC-MS analysis; assay type: ADME, organism-based, Canis lupus familiaris; details: in vivo
[14] = Tmax in Beagle dog at 5 mg/kg, po by LC-MS analysis; assay type: ADME, organism-based, Canis lupus familiaris; details: in vivo
[15] = Tmax in male cynomolgus monkey at 5 mg/kg, po by LC-MS analysis; assay type: ADME, organism-based, Macaca fascicularis; details: in vivo
A2780 [16] = assay: Induction of cell cycle arrest in human A2780 cells assessed as accumulation of cells in G2/M phase by measuring NPM phosphorylation on Thr199 incubated for 24 hrs by Western blotting analysis; assay type: functional, cell-based; details: dose 0.02-0.2 µmol/L
Summary of the method: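 A2780 ovarian carcinoma cells treated 24 h with a range of concentrations, with DMSO and nocodazole controls. 20 µg protein extract separated by SDS-PAGE and immunoblotted with chemiluminescent detection. Probed for total and phospho-Thr210 PLK1, phospho-Ser10 histone H3, phospho-Thr199 NPM and phospho-Tyr15 CDK1. Total NPM, tubulin and total CDK1 served as loading controls.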

U2OS = assay: Induction of apoptosis in human U2OS cells assessed as colocalization of cells by measuring activation of caspase 3 incubated for 24 hrs by DRAQ 5 staining based high content imaging assay relative to control; assay type: functional
COLO 205 = assay: Antitumor activity against human COLO 205 cells xenografted in nu/nu mouse assessed as tumor growth inhibition at 60 mg/kg, po administered for 10 days; assay type: functional, organism-based; details: time 10.0 day
A2780 [17] = assay: In vivo inhibition of PLK1 in human A2780 cells xenografted in nu/nu mouse assessed as increased TCTP phosphorylation on Ser46 at 60 mg/kg, po administered for 6 to 12 hrs hrs by Western blotting analysis; assay type: functional, organism-based; details: time lower 6.0 hrs, time upper […]

ALK tyrosine kinase receptor (Homo sapiens), sequence (Q9UM73 19-1620 limits assumed): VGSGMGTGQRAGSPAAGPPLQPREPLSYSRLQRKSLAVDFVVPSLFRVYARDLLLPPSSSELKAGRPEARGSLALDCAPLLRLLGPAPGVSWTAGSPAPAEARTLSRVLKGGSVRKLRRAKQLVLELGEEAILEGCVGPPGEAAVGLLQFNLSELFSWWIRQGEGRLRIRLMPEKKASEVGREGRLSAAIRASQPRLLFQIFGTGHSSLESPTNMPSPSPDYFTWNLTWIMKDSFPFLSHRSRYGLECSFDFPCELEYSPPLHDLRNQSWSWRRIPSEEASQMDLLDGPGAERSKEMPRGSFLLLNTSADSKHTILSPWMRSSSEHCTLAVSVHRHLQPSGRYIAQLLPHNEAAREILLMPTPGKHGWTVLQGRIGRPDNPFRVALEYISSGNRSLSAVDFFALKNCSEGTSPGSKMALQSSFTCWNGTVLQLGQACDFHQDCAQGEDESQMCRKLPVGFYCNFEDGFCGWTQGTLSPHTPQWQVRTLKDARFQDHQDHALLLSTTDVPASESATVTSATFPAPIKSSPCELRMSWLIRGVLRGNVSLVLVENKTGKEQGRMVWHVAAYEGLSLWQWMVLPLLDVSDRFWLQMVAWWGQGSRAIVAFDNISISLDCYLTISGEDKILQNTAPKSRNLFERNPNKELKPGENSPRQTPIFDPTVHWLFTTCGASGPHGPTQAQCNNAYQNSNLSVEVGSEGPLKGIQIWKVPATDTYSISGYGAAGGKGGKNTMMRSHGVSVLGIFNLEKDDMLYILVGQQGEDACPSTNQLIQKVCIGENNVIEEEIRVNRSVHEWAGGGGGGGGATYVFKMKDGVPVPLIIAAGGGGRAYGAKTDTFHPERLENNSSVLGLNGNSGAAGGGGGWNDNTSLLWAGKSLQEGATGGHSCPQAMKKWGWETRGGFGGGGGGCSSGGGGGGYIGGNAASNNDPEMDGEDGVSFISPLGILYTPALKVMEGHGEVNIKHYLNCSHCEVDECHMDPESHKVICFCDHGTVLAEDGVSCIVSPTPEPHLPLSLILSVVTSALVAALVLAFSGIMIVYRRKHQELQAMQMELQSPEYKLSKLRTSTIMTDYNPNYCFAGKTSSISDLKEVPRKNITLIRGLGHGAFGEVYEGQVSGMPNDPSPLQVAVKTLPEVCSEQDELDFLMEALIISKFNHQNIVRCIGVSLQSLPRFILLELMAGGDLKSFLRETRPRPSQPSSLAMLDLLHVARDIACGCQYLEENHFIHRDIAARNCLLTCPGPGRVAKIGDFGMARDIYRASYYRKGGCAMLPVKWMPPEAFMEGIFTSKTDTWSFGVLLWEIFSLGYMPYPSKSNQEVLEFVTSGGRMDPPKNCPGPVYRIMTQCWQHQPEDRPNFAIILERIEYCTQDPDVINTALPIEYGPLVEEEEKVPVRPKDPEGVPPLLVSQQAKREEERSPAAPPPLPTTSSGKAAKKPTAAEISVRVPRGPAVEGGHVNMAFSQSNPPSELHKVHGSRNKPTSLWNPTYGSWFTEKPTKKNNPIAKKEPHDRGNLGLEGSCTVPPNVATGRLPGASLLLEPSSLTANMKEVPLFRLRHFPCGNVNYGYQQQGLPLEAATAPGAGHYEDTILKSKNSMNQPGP
MAP kinase-interacting serine/threonine-protein kinase 2, sequence (Q9HBH9 whole entry): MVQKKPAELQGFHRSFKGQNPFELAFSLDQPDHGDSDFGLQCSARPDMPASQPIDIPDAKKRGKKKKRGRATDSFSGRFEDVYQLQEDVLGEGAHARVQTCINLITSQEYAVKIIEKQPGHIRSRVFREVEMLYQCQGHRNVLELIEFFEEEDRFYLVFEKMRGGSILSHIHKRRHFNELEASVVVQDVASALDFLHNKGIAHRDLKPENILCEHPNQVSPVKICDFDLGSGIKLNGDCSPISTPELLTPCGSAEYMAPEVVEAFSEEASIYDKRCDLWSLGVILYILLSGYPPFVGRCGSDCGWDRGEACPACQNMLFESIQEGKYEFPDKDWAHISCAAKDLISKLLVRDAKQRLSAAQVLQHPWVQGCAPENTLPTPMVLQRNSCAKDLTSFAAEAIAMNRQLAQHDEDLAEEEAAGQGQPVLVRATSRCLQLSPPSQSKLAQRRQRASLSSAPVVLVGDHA
Tyrosine-protein kinase HCK (Homo sapiens), sequence (P08631 2-526 limits assumed): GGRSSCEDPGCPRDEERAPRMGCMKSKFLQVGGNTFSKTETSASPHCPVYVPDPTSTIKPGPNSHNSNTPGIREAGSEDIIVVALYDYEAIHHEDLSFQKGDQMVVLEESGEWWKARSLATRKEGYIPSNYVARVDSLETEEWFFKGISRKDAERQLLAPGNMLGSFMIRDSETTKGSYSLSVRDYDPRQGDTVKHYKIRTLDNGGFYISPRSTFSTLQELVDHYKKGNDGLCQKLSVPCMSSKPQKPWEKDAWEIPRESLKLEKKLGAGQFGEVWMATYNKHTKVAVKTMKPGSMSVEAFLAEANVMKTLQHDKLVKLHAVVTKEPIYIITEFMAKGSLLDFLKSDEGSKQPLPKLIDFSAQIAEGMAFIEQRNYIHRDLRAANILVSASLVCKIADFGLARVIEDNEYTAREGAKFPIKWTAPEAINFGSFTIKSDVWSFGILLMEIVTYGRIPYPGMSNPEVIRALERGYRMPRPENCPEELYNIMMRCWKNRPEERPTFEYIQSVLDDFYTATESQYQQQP
Serine/threonine-protein kinase D1 (Homo sapiens), sequence (Q15139 whole entry): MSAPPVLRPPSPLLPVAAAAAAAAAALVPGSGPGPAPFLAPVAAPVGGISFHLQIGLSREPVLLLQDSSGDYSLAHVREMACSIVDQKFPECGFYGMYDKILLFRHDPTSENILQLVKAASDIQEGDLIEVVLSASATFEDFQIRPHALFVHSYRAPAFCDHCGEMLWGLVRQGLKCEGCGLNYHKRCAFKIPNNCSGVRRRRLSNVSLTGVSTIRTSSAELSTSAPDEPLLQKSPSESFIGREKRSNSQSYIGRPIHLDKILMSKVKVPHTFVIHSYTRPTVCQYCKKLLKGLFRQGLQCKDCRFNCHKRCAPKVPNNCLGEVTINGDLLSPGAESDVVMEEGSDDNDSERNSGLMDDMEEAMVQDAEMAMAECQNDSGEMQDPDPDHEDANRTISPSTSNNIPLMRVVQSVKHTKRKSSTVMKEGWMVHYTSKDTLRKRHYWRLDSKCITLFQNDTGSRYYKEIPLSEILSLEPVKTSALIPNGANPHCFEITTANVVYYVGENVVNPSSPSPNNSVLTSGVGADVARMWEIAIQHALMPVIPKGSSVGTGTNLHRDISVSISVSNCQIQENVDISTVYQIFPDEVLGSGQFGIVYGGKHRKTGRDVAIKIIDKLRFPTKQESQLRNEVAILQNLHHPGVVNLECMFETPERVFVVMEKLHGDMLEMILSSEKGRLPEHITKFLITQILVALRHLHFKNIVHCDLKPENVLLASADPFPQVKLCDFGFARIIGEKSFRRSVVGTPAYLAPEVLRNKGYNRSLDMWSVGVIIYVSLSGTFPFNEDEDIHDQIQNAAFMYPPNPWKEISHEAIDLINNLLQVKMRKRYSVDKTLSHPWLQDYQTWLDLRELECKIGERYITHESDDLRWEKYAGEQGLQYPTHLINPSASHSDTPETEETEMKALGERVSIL
Tyrosine-protein kinase Lyn, sequence (P07948 2-512 limits assumed): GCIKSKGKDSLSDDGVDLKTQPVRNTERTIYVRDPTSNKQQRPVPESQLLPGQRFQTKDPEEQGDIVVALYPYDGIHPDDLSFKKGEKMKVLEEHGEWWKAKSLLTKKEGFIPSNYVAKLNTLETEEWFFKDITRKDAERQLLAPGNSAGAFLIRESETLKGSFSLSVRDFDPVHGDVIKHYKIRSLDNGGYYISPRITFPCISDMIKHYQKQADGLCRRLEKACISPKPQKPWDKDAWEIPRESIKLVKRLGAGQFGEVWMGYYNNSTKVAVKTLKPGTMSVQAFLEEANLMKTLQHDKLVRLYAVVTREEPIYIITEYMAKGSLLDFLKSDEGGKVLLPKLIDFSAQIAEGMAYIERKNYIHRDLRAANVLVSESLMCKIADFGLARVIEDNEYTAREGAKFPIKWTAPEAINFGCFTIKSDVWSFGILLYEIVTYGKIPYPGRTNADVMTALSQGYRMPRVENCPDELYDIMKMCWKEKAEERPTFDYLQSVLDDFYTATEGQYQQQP
Tyrosine-protein kinase receptor TYRO3 (Homo sapiens), sequence (Q06418 whole entry): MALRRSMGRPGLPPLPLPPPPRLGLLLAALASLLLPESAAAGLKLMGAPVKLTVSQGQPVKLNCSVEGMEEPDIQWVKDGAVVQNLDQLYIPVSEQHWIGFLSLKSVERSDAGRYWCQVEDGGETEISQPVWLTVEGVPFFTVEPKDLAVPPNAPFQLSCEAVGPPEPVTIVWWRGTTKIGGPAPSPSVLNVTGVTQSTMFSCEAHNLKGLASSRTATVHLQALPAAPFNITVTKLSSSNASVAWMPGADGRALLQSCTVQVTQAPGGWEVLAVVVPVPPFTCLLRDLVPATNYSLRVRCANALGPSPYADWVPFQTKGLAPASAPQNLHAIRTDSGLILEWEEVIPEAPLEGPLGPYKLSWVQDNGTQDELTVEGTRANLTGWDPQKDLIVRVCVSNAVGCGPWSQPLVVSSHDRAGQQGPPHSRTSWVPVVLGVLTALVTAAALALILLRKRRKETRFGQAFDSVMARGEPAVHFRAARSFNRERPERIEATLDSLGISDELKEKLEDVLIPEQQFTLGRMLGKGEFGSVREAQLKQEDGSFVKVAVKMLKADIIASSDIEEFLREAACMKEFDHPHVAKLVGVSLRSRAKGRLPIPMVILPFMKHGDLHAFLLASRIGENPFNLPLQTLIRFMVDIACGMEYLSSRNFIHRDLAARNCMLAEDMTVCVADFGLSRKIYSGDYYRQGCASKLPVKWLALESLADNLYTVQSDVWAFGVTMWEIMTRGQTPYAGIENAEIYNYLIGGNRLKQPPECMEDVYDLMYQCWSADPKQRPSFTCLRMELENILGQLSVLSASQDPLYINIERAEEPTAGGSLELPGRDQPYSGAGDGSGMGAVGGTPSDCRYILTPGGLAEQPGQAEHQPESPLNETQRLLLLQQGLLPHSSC

## CN1CCN(c2ccc(OC(F)(F)F)c(Nc3ncc4c(n3)-c3c(c(C(N)=O)nn3CCO)CC4)c2)CC1 [ONVANSERTIB]
[1]
  IC50: > 10000 nM
[2]
  IC50: > 10000 nM
[3]
  IC50: > 10000 nM
[4]
  Activity: 137%
[5]
  Activity: 133%
[6]
  Activity: 118%
[7]
  Activity: 198%
[8]
  Activity: 85%
[9]
  Activity: 96%
SNB-19
  IC50: 224 nM
SF-539
  IC50: 47 nM
HDQ-P1
  IC50: 51 nM
SW48
  IC50: 32 nM
[10]
  IC50: 139 nM
COLO 320
  IC50: 192 nM
NCI-H82
  IC50: 16 nM
[11]
  IC50: 620 nM
BXPC-3
  IC50: 117 nM
LNCaP
  IC50: 82 nM
MOLT-4
  IC50: 45 nM
[12]
  IC50: 1310 nM
[13]
  AUC: 8.1 µM·h
[14]
  Tmax: 1.2 h
[15]
  Tmax: 2.7 h
A2780 [16]
  Activity: Dose-Dependent Effect
U2OS
  Activity: 13%
COLO 205
  TGI: Active
A2780 [17]
  inhibition: inactive
